Test results published in ChEMBL document CHEMBL1148385, “Synthesis and opioid activity of side-chain-to-side-chain cyclic dynorphin A-(1-11) amide analogues cyclized between positions 2 and 5. 1. Substitutions in position 3” (J Med Chem, 2004).
Where a SMILES comes first, the peptide text is derived from it.

What was measured:
[1] = biological target: T1, Kappa-type opioid receptor (Rattus norvegicus, UniProt P34975); test: Binding affinity towards Opioid receptor kappa 1 expressed in CHO cells was determined by using [3H]diprenorphine as radioligand; format: cell-based
Summary of the method: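 Competition binding at room temperature on CHO cells stably expressing cloned rat κ (radioligand [³H]diprenorphine, KD 0.45 nM), rat μ ([³H]DAMGO, KD 0.49 nM) or mouse δ ([³H]DPDPE, KD 1.76 nM) receptors. Peptidase inhibitors (10 μM bestatin, 30 μM captopril, 50 μM L-leucyl-L-leucine) and 3 mM Mg²⁺ present. Nonspecific binding defined with 10 μM Dyn A-(1–13)NH₂, DAMGO or DPDPE respectively. Logistic fit for IC50; Ki via Cheng–Prusoff; mean ± SEM, ≥3 assays.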

Mu-type opioid receptor = Mu-type opioid receptor (Rattus norvegicus, UniProt P33535); test: Binding affinity towards Opioid receptor mu 1 expressed in CHO cells was determined by using[3H]DAMGO as radioligand; format: cell-based
[2] = biological target: Delta-type opioid receptor (Mus musculus, UniProt P32300); test: Binding affinity towards opioid receptor delta 1 expressed in CHO cells was determined by using [3H]DPDPE as radioligand; format: cell-based
[3] = biological target: T1, Kappa-type opioid receptor; test: Inhibition of forskolin-stimulated adenylyl cyclase activity by compound in CHO cells expressing Opioid receptor kappa 1; format: functional, cell-based
Summary of the method: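 CHO cells stably expressing cloned rat κ receptor were incubated 40 min at 37 °C with 50 μM forskolin and various peptide concentrations. RO20-1724 (50 μM) and peptidase inhibitors (bestatin, captopril, L-leucyl-L-leucine) were present. [³H]cAMP was counted, with [¹⁴C]cAMP added for recovery correction and counts corrected for crossover. Mean ± SEM of 2–3 separate assays.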

Sequence of Mu-type opioid receptor (P33535 whole entry): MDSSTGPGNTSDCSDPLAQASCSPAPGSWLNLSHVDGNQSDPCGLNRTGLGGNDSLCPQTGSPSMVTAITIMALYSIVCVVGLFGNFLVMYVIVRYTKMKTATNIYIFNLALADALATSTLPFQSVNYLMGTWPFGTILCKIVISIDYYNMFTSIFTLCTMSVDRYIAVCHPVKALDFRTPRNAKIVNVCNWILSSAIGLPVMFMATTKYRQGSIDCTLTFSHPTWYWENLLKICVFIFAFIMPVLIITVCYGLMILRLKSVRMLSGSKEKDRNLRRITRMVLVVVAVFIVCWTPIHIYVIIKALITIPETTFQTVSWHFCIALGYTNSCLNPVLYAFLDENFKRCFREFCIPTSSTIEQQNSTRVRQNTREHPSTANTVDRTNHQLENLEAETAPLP
Sequence of Delta-type opioid receptor (P32300 whole entry): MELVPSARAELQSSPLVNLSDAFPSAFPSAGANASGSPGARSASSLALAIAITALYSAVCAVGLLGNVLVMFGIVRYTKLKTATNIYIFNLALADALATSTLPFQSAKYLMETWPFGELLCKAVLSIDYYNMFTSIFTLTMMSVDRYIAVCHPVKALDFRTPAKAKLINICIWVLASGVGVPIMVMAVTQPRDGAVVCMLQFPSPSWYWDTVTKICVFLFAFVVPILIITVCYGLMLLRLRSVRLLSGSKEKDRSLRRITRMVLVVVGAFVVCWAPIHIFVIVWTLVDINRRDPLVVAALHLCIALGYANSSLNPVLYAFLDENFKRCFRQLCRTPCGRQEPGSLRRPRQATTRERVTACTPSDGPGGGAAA
T1 sequence (P34975 whole entry): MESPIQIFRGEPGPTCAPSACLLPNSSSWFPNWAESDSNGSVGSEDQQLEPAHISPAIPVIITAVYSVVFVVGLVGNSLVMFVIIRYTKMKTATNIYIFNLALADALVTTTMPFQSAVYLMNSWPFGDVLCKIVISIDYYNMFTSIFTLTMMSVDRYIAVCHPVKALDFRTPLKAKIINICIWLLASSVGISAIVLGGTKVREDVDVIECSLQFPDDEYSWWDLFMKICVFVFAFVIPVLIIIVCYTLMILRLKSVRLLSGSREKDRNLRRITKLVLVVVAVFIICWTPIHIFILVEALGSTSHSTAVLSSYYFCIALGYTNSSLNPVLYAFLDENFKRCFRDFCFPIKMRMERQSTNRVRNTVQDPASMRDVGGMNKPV

Compound | Ki [1] [nM] | Ki (Mu-type opioid receptor) [nM] | Ki [2] [nM] | EC50 [3] [nM]
CC[C@H](C)[C@H](NC(=O)[C@H](CCCNC(=N)N)NC(=O)[C@H](CCCNC(=N)N)NC(=O)[C@@H]1CNC(=O)C[C@@H](NC(=O)[C@@H](N)Cc2ccc(O)cc2)C(=O)N[C@H](C)C(=O)N[C@@H](Cc2ccccc2)C(=O)N1)C(=O)N[C@@H](CCCNC(=N)N)C(=O)N1CCC[C@H]1C(=O)N[C@@H](CCCCN)C(N)=O | 0.21 | 3.89 | 139 | 0.54
CC[C@H](C)[C@H](NC(=O)[C@H](CCCNC(=N)N)NC(=O)[C@H](CCCNC(=N)N)NC(=O)[C@@H]1CNC(=O)C[C@@H](NC(=O)[C@@H](N)Cc2ccc(O)cc2)C(=O)N2CCC[C@H]2C(=O)N[C@@H](Cc2ccccc2)C(=O)N1)C(=O)N[C@@H](CCCNC(=N)N)C(=O)N1CCC[C@H]1C(=O)N[C@@H](CCCCN)C(N)=O | 9.03 | 125 | > 10000 | 153
CC[C@H](C)[C@H](NC(=O)[C@H](CCCNC(=N)N)NC(=O)[C@H](CCCNC(=N)N)NC(=O)[C@H](CC(C)C)NC(=O)[C@H](Cc1ccccc1)NC(=O)[C@@H](Cc1c[nH]c2ccccc12)NC(=O)CNC(=O)[C@@H](N)Cc1ccc(O)cc1)C(=O)N[C@@H](CCCNC(=N)N)C(=O)N1CCC[C@H]1C(=O)N[C@@H](CCCCN)C(N)=O | 5.41 | 45.9 | 1080 | –
CC[C@H](C)[C@H](NC(=O)[C@H](CCCN=C(N)N)NC(=O)[C@H](CCCN=C(N)N)NC(=O)[C@H](CN)NC(=O)[C@H](Cc1ccccc1)NC(=O)CNC(=O)[C@@H](CC(=O)O)NC(=O)[C@@H](N)Cc1ccc(O)cc1)C(=O)N[C@@H](CCCN=C(N)N)C(=O)N1CCC[C@H]1C(=O)N[C@@H](CCCCN)C(=O)N[C@@H](CC(C)C)C(=O)N[C@@H](CCCCN)C(N)=O | 0.2 | 0.26 | 3.9 | –
CC[C@H](C)[C@H](NC(=O)[C@H](CCCN=C(N)N)NC(=O)[C@H](CCCN=C(N)N)NC(=O)[C@H](CC(C)C)NC(=O)[C@H](Cc1ccccc1)NC(=O)CNC(=O)CNC(=O)[C@@H](N)Cc1ccc(O)cc1)C(=O)N[C@@H](CCCN=C(N)N)C(=O)N1CCC[C@H]1C(=O)N[C@@H](CCCCN)C(N)=O | 0.14 | – | – | –
CC[C@H](C)[C@H](NC(=O)[C@H](CCCNC(=N)N)NC(=O)[C@H](CCCNC(=N)N)NC(=O)[C@H](CC(C)C)NC(=O)[C@H](Cc1ccccc1)NC(=O)[C@@H](C)NC(=O)CNC(=O)[C@@H](N)Cc1ccc(O)cc1)C(=O)N[C@@H](CCCNC(=N)N)C(=O)N1CCC[C@H]1C(=O)N[C@@H](CCCCN)C(N)=O | 0.34 | 19.8 | – | –
CC[C@H](C)[C@H](NC(=O)[C@H](CCCN=C(N)N)NC(=O)[C@H](CCCN=C(N)N)NC(=O)[C@@H]1CNC(=O)C[C@@H](NC(=O)[C@@H](N)Cc2ccc(O)cc2)C(=O)N[C@@H](C)C(=O)N[C@@H](Cc2ccccc2)C(=O)N1)C(=O)N[C@@H](CCCN=C(N)N)C(=O)N1CCC[C@H]1C(=O)N[C@@H](CCCCN)C(N)=O | 1.1 | 2.52 | 30.8 | 0.65
CC[C@H](C)[C@H](NC(=O)[C@H](CCCN=C(N)N)NC(=O)[C@H](CCCN=C(N)N)NC(=O)[C@H](CN)NC(=O)[C@H](Cc1ccccc1)NC(=O)[C@@H](C)NC(=O)[C@@H](CC(=O)O)NC(=O)[C@@H](N)Cc1ccc(O)cc1)C(=O)N[C@@H](CCCN=C(N)N)C(=O)N1CCC[C@H]1C(=O)N[C@@H](CCCCN)C(N)=O | 6.12 | 4.21 | 959 | –
CC[C@H](C)[C@H](NC(=O)[C@H](CCCNC(=N)N)NC(=O)[C@H](CCCNC(=N)N)NC(=O)[C@@H]1CNC(=O)C[C@@H](NC(=O)[C@@H](N)Cc2ccc(O)cc2)C(=O)N[C@@H](Cc2c[nH]c3ccccc23)C(=O)N[C@@H](Cc2ccccc2)C(=O)N1)C(=O)N[C@@H](CCCNC(=N)N)C(=O)N1CCC[C@H]1C(=O)N[C@@H](CCCCN)C(N)=O | 1.33 | 2.09 | 7070 | 4.19
CC[C@H](C)[C@H](NC(=O)[C@H](CCCN=C(N)N)NC(=O)[C@H](CCCN=C(N)N)NC(=O)[C@@H]1CNC(=O)C[C@@H](NC(=O)[C@@H](N)Cc2ccc(O)cc2)C(=O)NCC(=O)N[C@@H](Cc2ccccc2)C(=O)N1)C(=O)N[C@@H](CCCN=C(N)N)C(=O)N1CCC[C@H]1C(=O)N[C@@H](CCCCN)C(=O)N[C@@H](CC(C)C)C(=O)N[C@@H](CCCCN)C(N)=O (HELM PEPTIDE1{Y.[dD].G.F.[O=C([C@H](CN[*:3])N[*:1])[*:2]].R.R.I.R.P.K.L.K.[am]}$PEPTIDE1,PEPTIDE1,2:R3-5:R3$$$V2.0) | 0.16 | 1.17 | 3.31 | –
CC[C@H](C)[C@H](NC(=O)[C@H](CCCN=C(N)N)NC(=O)[C@H](CCCN=C(N)N)NC(=O)[C@H](CN)NC(=O)[C@H](Cc1ccccc1)NC(=O)CNC(=O)[C@@H](CC(=O)O)NC(=O)[C@@H](N)Cc1ccc(O)cc1)C(=O)N[C@@H](CCCN=C(N)N)C(=O)N1CCC[C@H]1C(=O)N[C@@H](CCCCN)C(N)=O | 1.59 | 0.22 | 11.6 | –
CC[C@H](C)[C@H](NC(=O)[C@H](CCCN=C(N)N)NC(=O)[C@H](CCCN=C(N)N)NC(=O)[C@H](CC(C)C)NC(=O)[C@H](Cc1ccccc1)NC(=O)[C@H](Cc1c[nH]c2ccccc12)NC(=O)CNC(=O)[C@@H](N)Cc1ccc(O)cc1)C(=O)N[C@@H](CCCN=C(N)N)C(=O)N1CCC[C@H]1C(=O)N[C@@H](CCCCN)C(N)=O | 1.56 | 42.7 | 168 | –
CC[C@H](C)[C@H](NC(=O)[C@H](CCCN=C(N)N)NC(=O)[C@H](CCCN=C(N)N)NC(=O)[C@@H]1CNC(=O)C[C@@H](NC(=O)[C@@H](N)Cc2ccc(O)cc2)C(=O)NCC(=O)N[C@@H](Cc2ccccc2)C(=O)N1)C(=O)N[C@@H](CCCN=C(N)N)C(=O)N1CCC[C@H]1C(=O)N[C@@H](CCCCN)C(N)=O | 0.46 | 0.52 | 5.1 | 0.39
CC[C@H](C)[C@H](NC(=O)[C@H](CCCN=C(N)N)NC(=O)[C@H](CCCN=C(N)N)NC(=O)[C@@H]1CNC(=O)C[C@@H](NC(=O)[C@@H](N)Cc2ccc(O)cc2)C(=O)N[C@H](Cc2c[nH]c3ccccc23)C(=O)N[C@@H](Cc2ccccc2)C(=O)N1)C(=O)N[C@@H](CCCN=C(N)N)C(=O)N1CCC[C@H]1C(=O)N[C@@H](CCCCN)C(N)=O | 2.25 | 7.27 | 949 | 12
CC[C@H](C)[C@H](NC(=O)[C@H](CCCN=C(N)N)NC(=O)[C@H](CCCN=C(N)N)NC(=O)[C@H](CN)NC(=O)[C@H](Cc1ccccc1)NC(=O)[C@H](C)NC(=O)[C@@H](CC(=O)O)NC(=O)[C@@H](N)Cc1ccc(O)cc1)C(=O)N[C@@H](CCCN=C(N)N)C(=O)N1CCC[C@H]1C(=O)N[C@@H](CCCCN)C(N)=O | 0.86 | 2.02 | 55.1 | –
CC[C@H](C)[C@H](NC(=O)[C@H](CCCNC(=N)N)NC(=O)[C@H](CCCNC(=N)N)NC(=O)[C@H](CC(C)C)NC(=O)[C@H](Cc1ccccc1)NC(=O)[C@H](C)NC(=O)CNC(=O)[C@@H](N)Cc1ccc(O)cc1)C(=O)N[C@@H](CCCNC(=N)N)C(=O)N1CCC[C@H]1C(=O)N[C@@H](CCCCN)C(N)=O | 0.26 | 16.4 | – | –
CC[C@H](C)[C@H](NC(=O)[C@H](CCCN=C(N)N)NC(=O)[C@H](CCCN=C(N)N)NC(=O)[C@H](CN)NC(=O)[C@H](Cc1ccccc1)NC(=O)[C@H](Cc1c[nH]c2ccccc12)NC(=O)[C@@H](CC(=O)O)NC(=O)[C@@H](N)Cc1ccc(O)cc1)C(=O)N[C@@H](CCCN=C(N)N)C(=O)N1CCC[C@H]1C(=O)N[C@@H](CCCCN)C(N)=O | 1.34 | 3.41 | 927 | –
CC[C@H](C)[C@H](NC(=O)[C@H](CCCN=C(N)N)NC(=O)[C@H](CCCN=C(N)N)NC(=O)[C@H](CC(C)C)NC(=O)[C@H](Cc1ccccc1)NC(=O)CNC(=O)CNC(=O)[C@@H](N)Cc1ccc(O)cc1)C(=O)N[C@@H](CCCN=C(N)N)C(=O)N1CCC[C@H]1C(=O)N[C@@H](CCCCN)C(=O)N[C@@H](CC(C)C)C(=O)N[C@@H](CCCCN)C(N)=O | 0.39 | 1.88 | 6.07 | –
CC[C@H](C)[C@H](NC(=O)[C@H](CCCN=C(N)N)NC(=O)[C@H](CCCN=C(N)N)NC(=O)[C@H](CN)NC(=O)[C@H](Cc1ccccc1)NC(=O)[C@@H](Cc1c[nH]c2ccccc12)NC(=O)[C@@H](CC(=O)O)NC(=O)[C@@H](N)Cc1ccc(O)cc1)C(=O)N[C@@H](CCCN=C(N)N)C(=O)N1CCC[C@H]1C(=O)N[C@@H](CCCCN)C(N)=O | 1.26 | 4.57 | 813 | –
